The target in test [1] is T1, Tubulin (Sus scrofa) (UniProt P02554+P02550). In words: Binding affinity to porcine tubulin at 2 uM incubated for 30 mins followed by UV irradiation at 365 nm at distance of 10 cm on ice by SDS-PAGE analysis in presence of D-biotin. In kind it is protein assay. In a few lines: (§1)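 Competition labelling. […] Probe (2 µM, 2% DMSO final) was then added for 30 min at 37 °C. Irradiated at 365 nm, 10 cm, on ice for 30 s. Read by 10% SDS–PAGE and streptavidin–HRP/ECL blot.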

Test [2] has as its system HT-29. Nature of the test: Ratio of compound IC50 to plinabulin IC50 for human HT-29 cells. In kind it is functional.
For another test, the target named is Tubulin (Sus scrofa, UniProt P02554+P02550). In words: Binding affinity to porcine tubulin after 1 hr by spectrofluorometric analysis. The class given is protein assay. In short, it runs like this:
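Purified porcine tubulin (0.5 µM) in MES buffer pH 6.8 at 37 °C, titrated with compound. Kd derived from the quenching titration.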

The target of test [3] is T1, Tubulin (Sus scrofa). Nature of the test: Binding affinity to porcine tubulin at 2 uM incubated for 30 mins followed by UV irradiation at 365 nm at distance of 10 cm on ice by SDS-PAGE analysis in presence of colchicine. The class given is protein assay. In a few lines: as §1
Test [4] has as its target T1, Tubulin (Sus scrofa). In words: Binding affinity to porcine tubulin at 2 uM incubated for 30 mins followed by UV irradiation at 365 nm at distance of 10 cm on ice by SDS-PAGE analysis in presence of plinabulin. The class given is protein assay. In a few lines:
as §1

Test [5] concerns HT-29. In words: Cytotoxicity against human HT-29 cells after 72 hrs by XTT/PMS method. The note with it: HT-29, 72 h. In kind it is functional, cell-based. In a few lines:
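HT-29 colorectal adenocarcinoma cells in McCoy's 5A with 10% FBS, seeded at 5000 cells/well the day before. DMSO stocks serially diluted to 20 µM–2 pM final, exposed 72 h. XTT 0.1 mg/mL with 25 µM PMS added for 1 h. Formazan read at 492 nm, corrected at 690 nm. IC50 from triplicate experiments.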
(In general: Tetrazolium dyes change colour on reduction, which living cells bring about.)

Test [6] addresses T1, Tubulin (Sus scrofa). In words: Binding affinity to porcine tubulin at 2 uM incubated for 30 mins followed by UV irradiation at 365 nm at distance of 10 cm on ice by SDS-PAGE analysis. The class given is protein assay. Conditions: TDE = time-dependent effect. In short, it runs like this:
(§2)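 Tubulin (2 µM) in MES buffer pH 6.8 with 1 mM GTP and 2% DMSO, incubated with compound 30 min at 37 °C. Irradiated at 365 nm, 10 cm, on ice, 0–30 s. Separated by 10% SDS–PAGE and blotted to PVDF. Labelled tubulin detected with streptavidin–HRP/ECL chemiluminescence.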

Test [7] concerns the target T1, Tubulin (Sus scrofa). Nature of the test: Ratio of compound Kd to plinabulin Kd for porcine tubulin. The class given is protein assay.
The target of test [8] is T1, Tubulin (Sus scrofa). Nature of the test: Binding affinity to porcine tubulin incubated for 30 mins followed by UV irradiation at 365 nm for 30 seconds at distance of 10 cm on ice by SDS-PAGE analysis. The class given is protein assay. In short, it runs like this: as §2
The target in test [9] is T1, Tubulin (Sus scrofa). Nature of the test: Binding affinity to porcine tubulin at 2 uM incubated for 30 mins by SDS-PAGE analysis. In kind it is protein assay. In short, it runs like this: as §2

The source made the active and inactive calls. The rule behind the calls is not given here.

T1 sequence (P02550 whole entry, looked up): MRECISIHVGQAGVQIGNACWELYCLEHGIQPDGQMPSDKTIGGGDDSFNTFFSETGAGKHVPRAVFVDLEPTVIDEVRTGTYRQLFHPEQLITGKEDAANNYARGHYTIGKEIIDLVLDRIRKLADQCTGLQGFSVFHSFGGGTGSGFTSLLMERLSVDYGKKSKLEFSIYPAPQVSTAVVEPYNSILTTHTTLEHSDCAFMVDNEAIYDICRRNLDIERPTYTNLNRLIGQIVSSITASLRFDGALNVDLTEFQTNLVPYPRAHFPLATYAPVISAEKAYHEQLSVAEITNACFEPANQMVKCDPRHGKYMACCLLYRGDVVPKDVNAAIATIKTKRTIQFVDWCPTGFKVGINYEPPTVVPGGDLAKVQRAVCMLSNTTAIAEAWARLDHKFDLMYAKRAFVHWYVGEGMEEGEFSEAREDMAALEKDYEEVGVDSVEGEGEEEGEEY
T1 sequence (P02554 whole entry, looked up): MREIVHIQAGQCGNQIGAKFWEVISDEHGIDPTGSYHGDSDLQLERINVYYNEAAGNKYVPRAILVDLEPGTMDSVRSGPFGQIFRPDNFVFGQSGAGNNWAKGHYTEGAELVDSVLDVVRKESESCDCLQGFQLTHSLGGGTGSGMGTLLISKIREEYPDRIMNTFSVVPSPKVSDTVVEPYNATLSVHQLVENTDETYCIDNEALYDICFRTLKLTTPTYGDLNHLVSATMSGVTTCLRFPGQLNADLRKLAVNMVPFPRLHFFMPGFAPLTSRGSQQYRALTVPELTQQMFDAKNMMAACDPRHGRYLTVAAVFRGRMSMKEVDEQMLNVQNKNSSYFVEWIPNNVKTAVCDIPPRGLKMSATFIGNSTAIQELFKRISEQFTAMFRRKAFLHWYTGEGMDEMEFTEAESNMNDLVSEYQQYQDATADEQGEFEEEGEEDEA

For orientation: Kd means the concentration at which binding is half-saturated. A low value points to a tighter complex. Broadly, the IC50 is the point on the concentration scale where inhibition reaches its midpoint. Higher therefore signals weaker potency in that assay. As to `CC(C)(Cc1cn(CCCNC(=O)CCCCCNC(=O)CCCCCNC(=O)CCCC[C@@H]2SC[C@@H]3NC(=O)N[C@@H]32)nn1)c1ocnc1/C=c1\[nH]c(=O)/c(=C/c2cccc(C(=O)c3ccccc3)c2)[nH]c1=O` (stereo in doubt), the result on Tubulin (Sus scrofa) [1], on Tubulin (Sus scrofa) [3], on Tubulin (Sus scrofa) [4] and at Tubulin (Sus scrofa) [9] was inactive. Moreover, the “Ratio IC50” value in the test with HT-29 [2] is on record as 725. On Tubulin, this molecule showed a dissociation constant Kd of 17900 nM. The same molecule returned an IC50 with HT-29 [5] of 9790 nM. For the same molecule, the Activity result at Tubulin (Sus scrofa) [6] was “tde”; on Tubulin (Sus scrofa) [8], “Dose-dependent effect”. The Ratio on Tubulin (Sus scrofa) [7] stood at 17.

In the test with HT-29 [5], `COc1cc2c(c(OC)c1OC)-c1ccc(OC)c(=O)cc1[C@@H](NC(C)=O)CC2` [COLCHICINE] gave an IC50 of 16.6 nM. That is a double-digit nanomolar value.

With `CC(C)(C)c1[nH]cnc1/C=c1\[nH]c(=O)/c(=C/c2ccccc2)[nH]c1=O` [PLINABULIN], the IC50 with HT-29 [5] amounted to 13.5 nM.
